Laboratory results as given in ChEMBL document CHEMBL1122934, “Angiotensin-converting enzyme inhibitors. New orally active antihypertensive (mercaptoalkanoyl)- and [(acylthio)alkanoyl]glycine derivatives” (J Med Chem, 1985).

Assays:
[1] = target: T1, Angiotensin-converting enzyme (Oryctolagus cuniculus, UniProt P12822); experiment: In vitro inhibitory activity against rabbit lung Angiotensin I converting enzyme at pH 8.3
T1 sequence (P12822 whole entry): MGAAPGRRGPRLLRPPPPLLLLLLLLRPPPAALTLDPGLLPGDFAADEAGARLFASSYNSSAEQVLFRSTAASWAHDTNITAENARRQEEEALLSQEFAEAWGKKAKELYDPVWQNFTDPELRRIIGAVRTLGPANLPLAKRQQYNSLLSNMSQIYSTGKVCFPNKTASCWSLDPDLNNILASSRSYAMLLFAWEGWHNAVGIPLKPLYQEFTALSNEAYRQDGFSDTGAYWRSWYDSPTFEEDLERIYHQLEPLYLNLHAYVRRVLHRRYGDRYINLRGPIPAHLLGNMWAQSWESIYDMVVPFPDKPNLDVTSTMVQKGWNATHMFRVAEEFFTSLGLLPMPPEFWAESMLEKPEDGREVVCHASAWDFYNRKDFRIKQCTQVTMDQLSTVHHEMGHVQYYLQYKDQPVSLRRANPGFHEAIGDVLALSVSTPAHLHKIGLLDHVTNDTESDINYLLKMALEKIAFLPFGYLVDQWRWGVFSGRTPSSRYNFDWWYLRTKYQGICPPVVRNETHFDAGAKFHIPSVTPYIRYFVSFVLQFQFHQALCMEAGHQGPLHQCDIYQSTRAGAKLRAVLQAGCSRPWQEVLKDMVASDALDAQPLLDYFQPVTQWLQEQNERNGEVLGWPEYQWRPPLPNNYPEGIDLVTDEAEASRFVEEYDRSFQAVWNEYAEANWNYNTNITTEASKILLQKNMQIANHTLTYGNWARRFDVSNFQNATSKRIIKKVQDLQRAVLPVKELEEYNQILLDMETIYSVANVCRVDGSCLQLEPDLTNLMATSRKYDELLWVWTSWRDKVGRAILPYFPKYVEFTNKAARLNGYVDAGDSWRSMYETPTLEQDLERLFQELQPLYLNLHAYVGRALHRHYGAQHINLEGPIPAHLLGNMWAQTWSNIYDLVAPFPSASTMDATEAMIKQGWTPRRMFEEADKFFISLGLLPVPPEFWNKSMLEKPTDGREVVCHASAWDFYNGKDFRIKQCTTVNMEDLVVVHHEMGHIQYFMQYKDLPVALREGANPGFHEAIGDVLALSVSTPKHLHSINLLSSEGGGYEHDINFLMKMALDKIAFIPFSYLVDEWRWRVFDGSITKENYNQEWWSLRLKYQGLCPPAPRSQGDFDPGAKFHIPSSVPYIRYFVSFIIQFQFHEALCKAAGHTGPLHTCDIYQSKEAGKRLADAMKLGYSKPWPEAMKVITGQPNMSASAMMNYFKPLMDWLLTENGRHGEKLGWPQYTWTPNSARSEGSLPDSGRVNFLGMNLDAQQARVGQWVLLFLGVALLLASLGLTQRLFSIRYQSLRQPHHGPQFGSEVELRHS

[2] = target: T2, Angiotensin-converting enzyme (Rattus norvegicus) (UniProt P47820); experiment: Peroral dose required to inhibit angiotensin I induced vasopressor response in normotensive conscious rats; format: functional
T2 sequence (whole entry): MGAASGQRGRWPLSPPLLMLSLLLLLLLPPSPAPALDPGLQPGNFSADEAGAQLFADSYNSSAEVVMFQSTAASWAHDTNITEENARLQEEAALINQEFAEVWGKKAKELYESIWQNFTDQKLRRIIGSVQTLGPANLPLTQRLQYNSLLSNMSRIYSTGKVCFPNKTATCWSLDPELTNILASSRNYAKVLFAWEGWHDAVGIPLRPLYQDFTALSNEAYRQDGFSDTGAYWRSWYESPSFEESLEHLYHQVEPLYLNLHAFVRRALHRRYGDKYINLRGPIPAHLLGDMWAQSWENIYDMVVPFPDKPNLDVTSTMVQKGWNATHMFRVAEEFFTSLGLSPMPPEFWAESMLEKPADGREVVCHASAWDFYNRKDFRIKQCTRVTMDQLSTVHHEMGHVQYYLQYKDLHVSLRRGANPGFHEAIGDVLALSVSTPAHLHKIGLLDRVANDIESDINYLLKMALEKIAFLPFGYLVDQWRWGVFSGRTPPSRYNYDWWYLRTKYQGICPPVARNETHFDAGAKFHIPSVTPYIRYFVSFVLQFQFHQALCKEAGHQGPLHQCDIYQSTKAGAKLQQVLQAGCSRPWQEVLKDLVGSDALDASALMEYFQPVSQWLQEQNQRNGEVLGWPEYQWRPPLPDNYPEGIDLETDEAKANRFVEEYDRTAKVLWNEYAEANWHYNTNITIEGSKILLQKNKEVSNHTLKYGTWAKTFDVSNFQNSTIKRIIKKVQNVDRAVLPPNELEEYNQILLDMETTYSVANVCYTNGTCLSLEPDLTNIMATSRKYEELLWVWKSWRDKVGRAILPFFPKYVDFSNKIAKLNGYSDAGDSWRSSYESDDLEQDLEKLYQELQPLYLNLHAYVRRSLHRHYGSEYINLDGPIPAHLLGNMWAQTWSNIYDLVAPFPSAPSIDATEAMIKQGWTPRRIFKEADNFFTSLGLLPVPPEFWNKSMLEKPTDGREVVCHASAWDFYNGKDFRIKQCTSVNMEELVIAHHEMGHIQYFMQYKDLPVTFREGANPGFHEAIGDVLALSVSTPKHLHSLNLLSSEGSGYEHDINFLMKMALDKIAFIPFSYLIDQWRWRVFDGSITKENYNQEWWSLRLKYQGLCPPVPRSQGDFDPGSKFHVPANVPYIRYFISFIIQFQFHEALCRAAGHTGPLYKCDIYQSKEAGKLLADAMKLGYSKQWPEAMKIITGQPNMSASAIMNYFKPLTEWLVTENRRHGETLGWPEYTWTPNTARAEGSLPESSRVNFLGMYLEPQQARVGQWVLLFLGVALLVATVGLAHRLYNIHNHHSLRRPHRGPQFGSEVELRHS
Summary of the method: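 Male normotensive rats with aortic and vena caval catheters, used ≥6 days later while restrained; angiotensins I and II 0.25 μg/kg iv every 10 min. One oral inhibitor dose in 0.5% gum tragacanth suspension; angiotensin I repeated every 10 min for ≥2 h. Maximum inhibition as % of initial response; ID50 from dose-response plot.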

Canis familiaris = experiment: Peroral dose required to inhibit angiotensin I induced vasopressor response in normotensive conscious dogs; format: functional; settings: Canis lupus familiaris, po; read-out: ID50 (the source's name)
Summary of the method: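 Six conscious normotensive dogs; pressor response to angiotensin I 0.25 μg/kg iv. Inhibitor given orally at 0.01–1 mg/kg, vehicle 0.3 M KH₂PO₄ buffer, weekly intervals in a three-way crossover with vehicle control.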

Structure (SMILES) | IC50 [1] | ID50 [2] | ED50 (Canis familiaris)
CC(CS)C(=O)NCC(=O)O (centres undefined) | 210 nM |  | 
CC(CS)C(=O)N(CC(=O)O)C1Cc2ccccc2C1 (centres undefined) |  | 0.15 mg/kg | 
CC(CS)C(=O)N(CC(=O)O)C1CCCCC1 (centres undefined) |  | 0.1 mg/kg | 
C[C@@H](CSC(=O)C(C)(C)C)C(=O)N(CC(=O)O)C1CCCC1 | > 100000 nM | 25 mg/kg | 
CC(=O)SCC(C)C(=O)N(C1CC1)C(C)C(=O)O (centres undefined) | 220 nM |  | 
CC(=O)SCC(C)C(=O)N(CC(=O)O)C1CCCCCC1 (centres undefined) |  | 0.06 mg/kg | 
CC(CS)C(=O)N(CC(=O)O)CC1CCCO1 (centres undefined) | 130 nM |  | 
CC(=O)SCC(C)C(=O)N(CC(=O)O)C1CCC2CC1C2(C)C (centres undefined) | 45 nM |  | 
CC(CS)C(=O)N(CC(=O)O)Cc1cccs1 (centres undefined) | 55 nM |  | 
CC(CS)C(=O)N(CC(=O)O)C[C@H]1CC2CC(C1C)C2(C)C (some centres undefined) | 160 nM |  | 
CC(CS)C(=O)N(C)CC(=O)O (centres undefined) | 130 nM |  | 
CC(=O)SCC(C)C(=O)N(CC(=O)O)C1CC2CCC1C2 (stereo in doubt; 31) | 52 nM |  | 
CCN(CC(=O)O)C(=O)C(C)CS (centres undefined) | 75 nM |  | 
CC(CSC(=O)CC(C)(C)C)C(=O)N(CC(=O)O)C1CCCC1 (centres undefined) | 15000 nM | 1.2 mg/kg | 
C#CCN(CC(=O)O)C(=O)C(C)CS (centres undefined) | 270 nM |  | 
CC(CS)C(=O)N(C1CC1)C(C)C(=O)O (centres undefined) | 79 nM |  | 
CC(=O)SCC(C)C(=O)N(CC(=O)O)C1CCCCC1 (centres undefined) | 270 nM |  | 
CC(=O)SCC(C)C(=O)N(CC(=O)O)C1CC2CCC1C2 (stereo in doubt; 30) [listing 1 of 2 here] | 20 nM |  | 
CC(=O)SCC(C)C(=O)N(CC(=O)O)CC1CCCO1 (centres undefined) | 1900 nM |  | 

Structure (SMILES) | IC50 [1] | ID50 [2] | ED50 (Canis familiaris)
CCN1CCCC1CN(CC(=O)O)C(=O)C(C)CS (centres undefined) | 640 nM |  | 
CC(=O)SCC(C)C(=O)N(CC(=O)O)C[C@H]1CC2CC(C1C)C2(C)C (some centres undefined) | 140 nM |  | 
CC(S)C(=O)NCC(=O)O (centres undefined) [TIOPRONIN] | 1900 nM |  | 
CCOC(=O)[C@H](CCc1ccccc1)N[C@@H](C)C(=O)N1CCC[C@H]1C(=O)O |  | 0.08 mg/kg | 0.1 mg/kg
CC(=O)SCC(C)C(=O)N(CC(=O)O)C1CC2CCC1C2 (stereo in doubt; 30) [listing 2 of 2 here] |  | 0.06 mg/kg | 
CC(CSC(=O)C(C)(C)C)C(=O)N(CC(=O)O)C1CCCC1 (centres undefined) | 3700 nM | 0.15 mg/kg | 
CC(CS)C(=O)N(CC(=O)O)C1CCC1 (centres undefined) | 18 nM | 0.3 mg/kg | 
CC(CS)C(=O)N(CC(=O)O)C1CC2CCC1C2 (centres undefined) | 32 nM | 0.1 mg/kg | 
CC(CS)C(=O)N(CC(=O)O)C1CCCCCC1 (centres undefined) |  | 0.05 mg/kg | 
C[C@H](CS)C(=O)N1CCC[C@H]1C(=O)O [CAPTOPRIL] |  |  | 0.057 mg/kg
C[C@H](CSC(=O)C(C)(C)C)C(=O)N(CC(=O)O)C1CCCC1 [PIVOPRIL] | 3600 nM | 0.058 mg/kg | 0.17 mg/kg
CC(CS)C(=O)N(CC(=O)O)CC1CC2CC(C1C)C2(C)C (centres undefined) | 440 nM |  | 
CC(CS)C(=O)N(CC(=O)O)Cc1ccco1 (centres undefined) | 170 nM |  | 
CC(CS)C(=O)N(CC(=O)O)C1CCS(=O)(=O)C1 (centres undefined) | 280 nM |  | 
CC(=O)SCC(C)C(=O)N(CC(=O)O)CC1CC2CC(C1C)C2(C)C (centres undefined) | 85 nM |  | 
CC(CS)C(=O)N(CC(=O)O)C1CCCC1 (centres undefined) |  | 0.15 mg/kg | 
CC(CS)C(=O)N(CC(=O)O)C(C)C (centres undefined) | 72 nM |  | 
CC(CS)C(=O)N(CC(=O)O)C1CC1 (centres undefined) | 30 nM | 0.3 mg/kg | 
CC(=O)SCC(C)C(=O)N(CC(=O)O)C1CCS(=O)(=O)C1 (centres undefined) | 280 nM |  | 

Further lines, with some results ahead:

IC50 [1] | ID50 [2] | Structure (SMILES) | ED50 (Canis familiaris)
44 nM |  | CC(=O)SCC(C)C(=O)N(CC(=O)O)c1cc(C)cc(C)c1 (centres undefined) | 
700 nM |  | CC(=O)SCC(C)C(=O)N(CC(=O)O)Cc1ccco1 (centres undefined) | 
340 nM |  | CC(=O)SCC(C)C(=O)N(CC(=O)O)C1Cc2ccccc2C1 (centres undefined) | 
44 nM |  | Cc1cc(C)cc(N(CC(=O)O)C(=O)C(C)CS)c1 (centres undefined) | 
120 nM |  | Cc1ccccc1N(CC(=O)O)C(=O)C(C)CS (centres undefined) | 
540 nM | 0.2 mg/kg | CC(=O)SCC(C)C(=O)N(CC(=O)O)C1CC1 (centres undefined) | 
300 nM | 0.2 mg/kg | CC(=O)SCC(C)C(=O)N(CC(=O)O)c1ccccc1 (centres undefined) | 
19 nM |  | Cc1cccc(N(CC(=O)O)C(=O)C(C)CS)c1 (centres undefined) | 
220 nM |  | CC(=O)SCC(C)C(=O)N(CC(=O)O)C1CCC1 (centres undefined) | 
82 nM | 0.15 mg/kg | CC(=O)SCC(C)C(=O)N(CC(=O)O)C1CCCC1 (centres undefined) | 
51 nM |  | CC(=O)SCC(C)C(=O)N(CC(=O)O)c1cccc(F)c1 (centres undefined) | 
48 nM | 1.5 mg/kg | CC(=O)SCC(C)C(=O)N(CC(=O)O)c1ccc2c(c1)CCC2 (centres undefined) | 
60 nM |  | CC(=O)SCC(C)C(=O)N(CC(=O)O)c1ccc(C(C)C)cc1 (centres undefined) | 
110 nM |  | COc1cccc(N(CC(=O)O)C(=O)C(C)CSC(C)=O)c1 (centres undefined) | 
550 nM |  | CC(=O)SCC(C)C(=O)N(CC(=O)O)c1ccccc1C (centres undefined) | 
900 nM | 1.5 mg/kg | CSCCCN(CC(=O)O)C(=O)C(C)CSC(C)=O (centres undefined) | 
5 nM |  | Cc1ccc(N(CC(=O)O)C(=O)C(C)CS)cc1 (centres undefined) | 
75 nM | 0.15 mg/kg | CC(=O)SCC(C)C(=O)N(CC(=O)O)c1cccc(C)c1 (centres undefined) | 
64 nM |  | CCCCc1ccc(N(CC(=O)O)C(=O)C(C)CSC(C)=O)cc1 (centres undefined) | 
750 nM |  | CC(=O)SCC(C)C(=O)N(CC(=O)O)Cc1cccs1 (centres undefined) | 
5900 nM |  | CC(=O)SCC(C)C(=O)N(CC(=O)O)C(C)C (centres undefined) | 
130 nM | 0.15 mg/kg | CC(=O)SCC(C)C(=O)N(CC(=O)O)c1ccc(C)cc1 (centres undefined) | 
75 nM |  | CSc1cccc(N(CC(=O)O)C(=O)C(C)CSC(C)=O)c1 (centres undefined) | 
600 nM |  | CC(=O)SCC(C)C(=O)N(CC(=O)O)c1ccc(F)cc1 (centres undefined) | 
4500 nM |  | C#CCN(CC(=O)O)C(=O)C(C)CSC(C)=O (centres undefined) | 
